Our source for the Tm and folding enthalpy values is the array DNA melting data of Ke et al. (doi:10.1101/2024.01.08.574731).

Data set [1] can be described thus: melting temperature; fluorescence melt of hairpins on a sequencing array, two-state fit, raised by 9.35 °C to match UV melts. The following applies: sodium 0.088 M. The method in brief: (§1)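 Cy3 fluorescence of library hairpins on a sequenced MiSeq flow cell, with annealed Cy3 and quencher oligos, was imaged in 50 mM Na-HEPES pH 8.0, 25 mM NaCl in 2.5 °C steps up to 60 °C. Signals were normalised to pre-quench Cy3 and to control variants. Melting temperature and folding enthalpy came from bootstrapped two-state fits, inverse-variance combined over four replicates. Fitted temperatures were raised by 9.35 °C to match UV melts.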

Data set [2] in a line: folding enthalpy; higher = less favourable; fluorescence melt of hairpins on a sequencing array, two-state fit. The following applies: sodium 0.088 M. The method in brief: as §1

In the case of GATCTCTTGTGAGATC ((((((....)))))), the Tm in data set [1] was 53.1 °C. The folding enthalpy in data set [2] is -48.6 kcal/mol.

GATCTCTTTAGAGATC ((((((....)))))): the Tm in data set [1] is 61.8 °C. Besides, the folding enthalpy in data set [2] is -44.9 kcal/mol.

As for GATCTCTTTCGAGATC ((((((....)))))), in data set [1], the Tm was determined as 52.2 °C. The folding enthalpy in data set [2] was -28.2 kcal/mol.

GATCTGAATCAGATC ((((((...)))))): in data set [1], the Tm stood at 44.7 °C. The folding enthalpy in data set [2] is -34 kcal/mol.

With GATCTGACAACAGATC ((((((....)))))), the Tm in data set [1] worked out at 46.5 °C. The folding enthalpy in data set [2] was -36.6 kcal/mol.

With GATCTGACATCAGATC ((((((....)))))), in data set [1], the Tm came to 48.3 °C. The folding enthalpy in data set [2] is -33.5 kcal/mol.

As to GATCTGACGCCAGATC ((((((....)))))), in data set [1], the Tm turned out to be 48.6 °C. Besides, the folding enthalpy in data set [2] was -33.5 kcal/mol.

For the sequence GATCTGACTACAGATC ((((((....)))))), the Tm in data set [1] worked out at 49.5 °C. For the same sequence, the folding enthalpy in data set [2] is -36.9 kcal/mol.

As for GATCTGAGGCAGATC ((((((...)))))), the Tm in data set [1] stood at 47.5 °C. Moreover, in data set [2], the folding enthalpy is -31.4 kcal/mol.

As for GATCTGAGGGCAGATC ((((((....)))))), the Tm in data set [1] was 47.7 °C. Besides, the folding enthalpy in data set [2] is -33.4 kcal/mol.

In the case of GATCTGATACCAGATC ((((((....)))))), in data set [1], the Tm was determined as 47.1 °C. For the same sequence, the folding enthalpy in data set [2] was -40.8 kcal/mol.

GATCTGATTCCAGATC ((((((....)))))): in data set [1], the Tm worked out at 48.5 °C. Moreover, in data set [2], the folding enthalpy is -34 kcal/mol.

Consider GATCTGCAGACAGATC ((((((....)))))), for which the Tm in data set [1] is 51.2 °C. Further, in data set [2], the folding enthalpy was -40 kcal/mol.

Regarding GATCTGCCCACAGATC ((((((....)))))), the Tm in data set [1] amounted to 52.4 °C. Further, in data set [2], the folding enthalpy was -37 kcal/mol.

For the sequence GATCTGCCCGCAGATC ((((((....)))))), in data set [1], the Tm turned out to be 59.7 °C. Moreover, in data set [2], the folding enthalpy was -46.4 kcal/mol.

For the sequence GATCTGCGACCAGATC ((((((....)))))), the Tm in data set [1] came to 46.6 °C. Besides, the folding enthalpy in data set [2] was -35 kcal/mol.

For the sequence GATCTGCGCACAGATC ((((((....)))))), the Tm in data set [1] is 52.8 °C. In addition, the folding enthalpy in data set [2] was -38.3 kcal/mol.

Consider GATCTGCGCCAGATC ((((((...)))))), for which the Tm in data set [1] turned out to be 50.8 °C. Further, the folding enthalpy in data set [2] was -35.3 kcal/mol.

GATCTGCGCTCAGATC ((((((....)))))): in data set [1], the Tm was 49.3 °C. For the same sequence, the folding enthalpy in data set [2] is -39.7 kcal/mol.

For the sequence GATCTGCGGGCAGATC ((((((....)))))), the Tm in data set [1] stood at 60.7 °C. Further, the folding enthalpy in data set [2] is -42.9 kcal/mol.

With GATCTGCGTTCAGATC ((((((....)))))), the Tm in data set [1] turned out to be 48.8 °C. Moreover, the folding enthalpy in data set [2] was -37.5 kcal/mol.

Consider GATCTGCTAACAGATC ((((((....)))))), for which the Tm in data set [1] was 50.4 °C. Also, in data set [2], the folding enthalpy is -37.1 kcal/mol.

On to GATCTGCTAGCAGATC ((((((....)))))), for which the Tm in data set [1] stood at 60.9 °C. In data set [2], the folding enthalpy is -48.5 kcal/mol.

GATCTGCTCACAGATC ((((((....)))))): the Tm in data set [1] came out at 51.6 °C. Also, in data set [2], the folding enthalpy is -36.9 kcal/mol.

With GATCTGCTGACAGATC ((((((....)))))), the Tm in data set [1] came to 50.5 °C. Further, the folding enthalpy in data set [2] was -39.7 kcal/mol.

Turning to GATCTGCTGCCAGATC ((((((....)))))), the Tm in data set [1] amounted to 49.8 °C. Moreover, the folding enthalpy in data set [2] was -39.2 kcal/mol.

Take GATCTGCTGTCAGATC ((((((....)))))): in data set [1], the Tm worked out at 51.6 °C. In addition, the folding enthalpy in data set [2] was -32.2 kcal/mol.

Turning to GATCTGGAAGCAGATC ((((((....)))))), in data set [1], the Tm was determined as 50.8 °C. In data set [2], the folding enthalpy was -37.8 kcal/mol.

For the sequence GATCTGGAGGCAGATC ((((((....)))))), in data set [1], the Tm was 48.1 °C. Also, the folding enthalpy in data set [2] is -31.1 kcal/mol.

Consider GATCTGGCACAGATC ((((((...)))))), for which the Tm in data set [1] was determined as 58.4 °C. The folding enthalpy in data set [2] is -38.8 kcal/mol.

In the case of GATCTGGCACCAGATC ((((((....)))))), the Tm in data set [1] worked out at 55.1 °C. Also, the folding enthalpy in data set [2] is -41.3 kcal/mol.

On to GATCTGGCATCAGATC ((((((....)))))), for which, in data set [1], the Tm turned out to be 54.6 °C. Moreover, the folding enthalpy in data set [2] was -46.2 kcal/mol.

As to GATCTGGCCACAGATC ((((((....)))))), in data set [1], the Tm was found to be 59.8 °C. The folding enthalpy in data set [2] was -39.6 kcal/mol.

Consider GATCTGGCGACAGATC ((((((....)))))), for which, in data set [1], the Tm came out at 55.8 °C. Further, in data set [2], the folding enthalpy was -44.1 kcal/mol.

For the sequence GATCTGGCGTCAGATC ((((((....)))))), the Tm in data set [1] stood at 50.9 °C. For the same sequence, the folding enthalpy in data set [2] was -31.8 kcal/mol.

Take GATCTGGCTGCAGATC ((((((....)))))): the Tm in data set [1] was found to be 50 °C. In data set [2], the folding enthalpy was -36.3 kcal/mol.

With GATCTGGGAAACCAGACC (.(((((....))))).), the Tm in data set [1] is 38.5 °C. The folding enthalpy in data set [2] is -16.1 kcal/mol.

As for GATCTGGGAAACTGGATC ((((..(....)..)))), the Tm in data set [1] was 35.2 °C. The folding enthalpy in data set [2] is -26.2 kcal/mol.

Turning to GATCTGGGCGCAGATC ((((((....)))))), the Tm in data set [1] amounted to 53.5 °C. The folding enthalpy in data set [2] is -37.7 kcal/mol.

As for GATCTGGGCTCAGATC ((((((....)))))), the Tm in data set [1] came out at 52.8 °C. Besides, the folding enthalpy in data set [2] was -39.3 kcal/mol.

Take GATCTGGTTCAGATC ((((((...)))))): the Tm in data set [1] is 49.9 °C. For the same sequence, in data set [2], the folding enthalpy was -36.5 kcal/mol.

On to GATCTGGTTCCAGATC ((((((....)))))), for which the Tm in data set [1] amounted to 53.5 °C. Also, in data set [2], the folding enthalpy was -47.1 kcal/mol.

On to GATCTGTACTCAGATC ((((((....)))))), for which the Tm in data set [1] was 50.2 °C. For the same sequence, the folding enthalpy in data set [2] is -36.1 kcal/mol.

Turning to GATCTGTCACCAGATC ((((((....)))))), the Tm in data set [1] turned out to be 49.4 °C. In data set [2], the folding enthalpy is -39.4 kcal/mol.

As for GATCTGTCAGCAGATC ((((((....)))))), the Tm in data set [1] was found to be 51.7 °C. In addition, the folding enthalpy in data set [2] is -40.7 kcal/mol.

Regarding GATCTGTTACCAGATC ((((((....)))))), the Tm in data set [1] is 50.5 °C. Further, the folding enthalpy in data set [2] was -42.4 kcal/mol.

For the sequence GATCTGTTCACAGATC ((((((....)))))), in data set [1], the Tm was found to be 56.9 °C. The folding enthalpy in data set [2] was -35.1 kcal/mol.

GATCTGTTCGCAGATC ((((((....)))))): the Tm in data set [1] stood at 53.4 °C. Besides, the folding enthalpy in data set [2] was -47.6 kcal/mol.

Consider GATCTGTTGCCAGATC ((((((....)))))), for which the Tm in data set [1] came to 50.5 °C. The folding enthalpy in data set [2] was -36.9 kcal/mol.

On to GATCTGTTGGCAGATC ((((((....)))))), for which the Tm in data set [1] was determined as 54.2 °C. The folding enthalpy in data set [2] is -40.3 kcal/mol.

Take GATCTTAAACAAGATC ((((((....)))))): the Tm in data set [1] is 38.7 °C. Moreover, in data set [2], the folding enthalpy is -24.9 kcal/mol.

As for GATCTTAACGAAGATC ((((((....)))))), in data set [1], the Tm was determined as 40 °C. In addition, the folding enthalpy in data set [2] was -29.9 kcal/mol.

Take GATCTTAAGGAAGATC ((((((....)))))): the Tm in data set [1] is 39.1 °C. The folding enthalpy in data set [2] was -23.1 kcal/mol.

As for GATCTTAAGTAAGATC ((((((....)))))), in data set [1], the Tm is 42.8 °C. The folding enthalpy in data set [2] is -25.5 kcal/mol.

As to GATCTTAATTAAGATC ((((((....)))))), in data set [1], the Tm amounted to 44.7 °C. Besides, in data set [2], the folding enthalpy is -32.1 kcal/mol.

GATCTTACAGAAGATC ((((((....)))))): in data set [1], the Tm is 38.4 °C. The folding enthalpy in data set [2] is -31.8 kcal/mol.

On to GATCTTACCAAAGATC ((((((....)))))), for which, in data set [1], the Tm is 44.5 °C. Besides, the folding enthalpy in data set [2] is -34.6 kcal/mol.
